The values below come from PubChem BioAssay.

The structures appear in SMILES notation. Activity calls are given as the source filed them.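 The calls were made as follows, unless noted: active = viability loss from added drug above about 55%, and viability with drug at most 40%, in both replicates (limit read from the data, passing the limit was not always enough); inconclusive = both conditions met in only one replicate; inactive = neither replicate meets both conditions.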

Experiment [1] can be described thus: reduced viability of SK-BR-3 breast cancer cells – cell-based, 24 h, human, pilot screen (AID 572;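 active = viability at or below 10% of carrier control in both of two separate runs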;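 also: compound exposure lasted between 18 and 24 h rather than exactly 24 h; 100% = carrier-treated control wells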). As to conditions: SK-BR-3 viability, CellTiter-Glo luminescence, at 10 µM, stronger effect = lower value. For orientation: ATP-based viability assays read luminescence as a measure of living cells.
A short description of experiment [2]: HUVEC growth inhibition – cell-based, human, primary screen (AID 575;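 active = viability at or below 30% in both replicate assays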;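 also: 100% = median of untreated cell wells with 0.1% DMSO on each plate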). As to conditions: HUVEC proliferation, CellTiter-Glo luminescence, 72 h; at 10 µM; stronger effect = lower value. In outline: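 material = primary HUVEC, no more than 12 passages | input = 1250 cells per well | controls = vehicle and MePR control wells | measured by = CTG luminescence | times = 72 h compound incubation | format = collagen-coated 384-well format | read-out = % viability vs DMSO wells | doses = single 10 µM dose, 0.1% DMSO, from 5x medium stock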

Experiment [3] is described as follows: H69AR cell proliferation blockers – human, duplicate replicates, primary screen (AID 580;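 active = viability at or under a set limit in both replicates, limit being median viability minus 3 SD, cut at about 48% in these data, passing the limit was not always enough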;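 also: 100% = mean luminescence of untreated wells and 0% = no signal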). As to conditions: H69AR lung tumor cells viability, ATP luminescence, 72 h; at 10 µM; stronger effect = lower value.
Experiment [4] in a line: MRP1 drug-resistance reversers in H69AR cells – cell-based, doxorubicin co-treatment, pilot screen (AID 601). As to conditions: CellTiter-Glo, 72 h, at 10 µM; for differential viability (reversal): stronger effect = higher value.
Experiment [5] is described as follows: yeast transport mutant growth inhibition pilot in 384-well plates, post-Golgi transport modulator project (AID 636; in the data active = inhibition above about 31%). As to conditions: absorbance 615 nm, about 18 h, stronger effect = higher value.
Experiment [6] is described as follows: growth suppression of yeast trafficking mutant, preliminary HTS, modulators of trafficking downstream of Golgi apparatus project, 1536-format plate, OD 615 nm (AID 637; in the data active = inhibition above about 30%). As to conditions: yeast transport mutant growth, absorbance 615 nm, 18 h; stronger effect = higher value.
Where [7] appears, read: H69AR cells + 2 uM doxorubicin, measured here: viability with 2 uM doxorubicin, stronger effect = lower value.
[8] abbreviates: H69AR cells, compound alone cytotoxicity.

On to `O=C(NCc1ccccc1)c1cc(-c2ccco2)on1`, for which the viability in experiment [1] is 111% (inactive); in experiment [2], 100% (inactive); in experiment [3], 94% (inactive); in experiment [4] (setting [7]) it was 77.3%; in experiment [4] (setting [8]), 94%. Besides, the differential viability (reversal) in experiment [4] (H69AR cells + 2 uM doxorubicin) is 16.6% (inactive). Moreover, the inhibition in experiment [5] was -0.13% (inactive); in experiment [6], 4.59% (inactive).

As for `O=C(NCCO)c1cc2ccccc2cc1O`, the viability is 104% (inactive) in experiment [1]; 110% (inactive) in experiment [2]; 97% (inactive) in experiment [3]; 115% in experiment [4] (setting [7]); 97% in experiment [4] (setting [8]). In addition, the differential viability (reversal) in experiment [4] (H69AR cells + 2 uM doxorubicin) was -17.9% (inactive). The inhibition in experiment [5] was -3.25% (inactive); in experiment [6], 4.43% (inactive).

Consider `COC(=O)CSc1ncccc1-c1nc2ccccc2[nH]1`, for which the viability was 110% (inactive) in experiment [1]; 96.9% (inactive) in experiment [2]; 90.8% (inactive) in experiment [3]; 91.5% in experiment [4] (setting [7]); 90.8% in experiment [4] (setting [8]). In experiment [4] (H69AR cells + 2 uM doxorubicin), the differential viability (reversal) is -0.73% (inactive). For the same compound, the inhibition in experiment [5] is -2.33% (inactive); in experiment [6] it was -5.48% (inactive).

Regarding `CCOC(=O)c1cc(C(C)(C)C)oc1CN`, the viability in experiment [1] was 118% (inactive); in experiment [2], 96.1% (inactive); in experiment [3] it was 90.8% (inactive); in experiment [4] (setting [7]), 92.5%; in experiment [4] (setting [8]), 90.8%. In addition, in experiment [4] (H69AR cells + 2 uM doxorubicin), the differential viability (reversal) is -1.73% (inactive). Further, the inhibition in experiment [5] is -7.12% (inactive); in experiment [6] it was 9.35% (inactive).

For the compound `CCCCCc1c(C)nc(SCC(=O)O)[nH]c1=O`, the viability was 108% (inactive) in experiment [1]; 108% (inactive) in experiment [2]; 111% (inactive) in experiment [3]; 97.1% in experiment [4] (setting [7]); 111% in experiment [4] (setting [8]). For the same compound, the differential viability (reversal) in experiment [4] (H69AR cells + 2 uM doxorubicin) was 14% (inactive). In addition, the inhibition in experiment [5] is 1.23% (inactive); in experiment [6] it was -3.39% (inactive).

As to `CC1(C)NC(=O)N(CC(O)CN2CCCC2)C1=O` (centres undefined), the viability is 96% (inactive) in experiment [1]; 103% (inactive) in experiment [2]; 97.2% (inactive) in experiment [3]; 94.2% in experiment [4] (setting [7]); 97.2% in experiment [4] (setting [8]). Further, the differential viability (reversal) in experiment [4] (H69AR cells + 2 uM doxorubicin) was 2.99% (inactive). In addition, the figures for the inhibition in experiment [5] and in experiment [6] were 0.13% (inactive) and -2.79% (inactive), respectively.

Consider `CCc1cccc(NC(=O)CN(C)S(=O)(=O)c2cccc3nsnc23)c1`, for which the viability was 92% (inactive) in experiment [1]; 90.3% (inactive) in experiment [2]; 91.8% (inactive) in experiment [3]; 84.1% in experiment [4] (setting [7]); 91.8% in experiment [4] (setting [8]). In addition, the differential viability (reversal) in experiment [4] (H69AR cells + 2 uM doxorubicin) is 7.68% (inactive). Further, the inhibition was -5.68% (inactive) in experiment [5] and -2.55% (inactive) in experiment [6].

As to `CC(C)CN(CC(C)C)C(=O)CS(=O)(=O)Cc1ccccc1`, the viability in experiment [1] is 87% (inactive); in experiment [2], 98.8% (inactive); in experiment [3], 91.4% (inactive); in experiment [4] (setting [7]), 88.2%; in experiment [4] (setting [8]) it was 91.4%. Besides, in experiment [4] (H69AR cells + 2 uM doxorubicin), the differential viability (reversal) is 3.15% (inactive). Besides, the inhibition was -5.75% (inactive) in experiment [5] and 1.13% (inactive) in experiment [6].

As to `Cc1csc(NC(=O)CCn2c(=O)oc3ccccc32)n1`, the viability in experiment [1] was 91% (inactive); in experiment [2], 98.8% (inactive); in experiment [3] it was 94.4% (inactive); in experiment [4] (setting [7]), 84.5%; in experiment [4] (setting [8]) it was 94.4%. Further, the differential viability (reversal) in experiment [4] (H69AR cells + 2 uM doxorubicin) was 9.97% (inactive). Besides, the results for the inhibition in experiment [5] and in experiment [6] were -5.95% (inactive) and 1.45% (inactive), respectively.

For the compound `Cc1ccc2[nH]c3c(=O)n(CCCN4CCN(C)CC4)cnc3c2c1`, the viability in experiment [1] is 115% (inactive); in experiment [2] it was 99.9% (inactive); in experiment [3] it was 95.5% (inactive); in experiment [4] (setting [7]) it was 93.2%; in experiment [4] (setting [8]), 95.5%. Besides, the differential viability (reversal) in experiment [4] (H69AR cells + 2 uM doxorubicin) was 2.28% (inactive). The inhibition is -4.67% (inactive) in experiment [5] and 0% (inactive) in experiment [6].

Consider `CC(C)NCC(O)COc1ccc(CCOCC2CC2)cc1` (centres undefined), for which the viability in experiment [1] is 102% (inactive); in experiment [2] it was 83.3% (inactive); in experiment [3], 95.8% (inactive); in experiment [4] (setting [7]), 111%; in experiment [4] (setting [8]), 95.8%. Also, the differential viability (reversal) in experiment [4] (H69AR cells + 2 uM doxorubicin) is -14.9% (inactive). In addition, the inhibition in experiment [5] was -0.91% (inactive); in experiment [6], -5% (inactive).

For the compound `O=C(Nc1ccncc1)C1c2ccccc2Oc2ccccc21`, the viability in experiment [1] is 121% (inactive); in experiment [2], 100% (inactive); in experiment [3], 92.3% (inactive); in experiment [4] (setting [7]), 101%; in experiment [4] (setting [8]), 92.3%. Besides, the differential viability (reversal) in experiment [4] (H69AR cells + 2 uM doxorubicin) is -8.33% (inactive). Moreover, the inhibition is -2.3% (inactive) in experiment [5] and 14.4% (inactive) in experiment [6].

`CCOC(=O)c1cc2sc(C)cc2n1CC(=O)Nc1cccc(C)c1C`: the viability in experiment [1] is 90% (inactive); in experiment [2] it was 99.2% (inactive); in experiment [3], 91.2% (inactive); in experiment [4] (setting [7]), 94.2%; in experiment [4] (setting [8]) it was 91.2%. Moreover, the differential viability (reversal) in experiment [4] (H69AR cells + 2 uM doxorubicin) is -3.05% (inactive). Further, the inhibition in experiment [5] was -5.81% (inactive); in experiment [6] it was -5.82% (inactive).

Consider `C=CCN(CC=C)C(=O)c1ccncc1`, for which the viability in experiment [1] is 115% (inactive); in experiment [2], 92.8% (inactive); in experiment [3], 102% (inactive); in experiment [4] (setting [7]), 104%; in experiment [4] (setting [8]), 102%. In addition, in experiment [4] (H69AR cells + 2 uM doxorubicin), the differential viability (reversal) was -2.84% (inactive). Further, the inhibition in experiment [5] is 0.68% (inactive); in experiment [6], -4.84% (inactive).

For `Cc1cc(C)n(-c2nc3sc4c(c3c3nnc(SC(C)C)n23)CC(C)(C)OC4)n1`, the viability is 96% (inactive) in experiment [1]; 96.6% (inactive) in experiment [2]; 84.4% (inactive) in experiment [3]; 82% in experiment [4] (setting [7]); 84.4% in experiment [4] (setting [8]). Moreover, the differential viability (reversal) in experiment [4] (H69AR cells + 2 uM doxorubicin) is 2.36% (inactive). The figures for the inhibition in experiment [5] and in experiment [6] were 1.23% (inactive) and 17.6% (inactive), respectively.

Regarding `Cc1cnc(NC(=O)CSc2nnc(-c3ccccc3)n2Cc2ccccc2)s1`, the viability in experiment [1] is 99% (inactive); in experiment [2], 82.5% (inactive); in experiment [3] it was 90.2% (inactive); in experiment [4] (setting [7]), 85.8%; in experiment [4] (setting [8]), 90.2%. Further, in experiment [4] (H69AR cells + 2 uM doxorubicin), the differential viability (reversal) is 4.35% (inactive). Besides, the inhibition was 0.55% (inactive) in experiment [5] and 13.3% (inactive) in experiment [6].

As for `CCCOc1cccc(NC(=O)c2c(-c3ccccc3)noc2C)c1`, the viability in experiment [1] is 94% (inactive); in experiment [2] it was 89.7% (inactive); in experiment [3], 86.7% (inactive); in experiment [4] (setting [7]), 102%; in experiment [4] (setting [8]), 86.7%. Moreover, the differential viability (reversal) in experiment [4] (H69AR cells + 2 uM doxorubicin) is -15.2% (inactive). Moreover, the inhibition in experiment [5] is 0.78% (inactive); in experiment [6], -1.97% (inactive).

As to `O=C(COC(=O)c1ccccc1C(=O)c1ccccc1)c1ccco1`, the viability in experiment [1] is 59% (inactive); in experiment [2], 105% (inactive); in experiment [3], 90.3% (inactive); in experiment [4] (setting [7]), 87.8%; in experiment [4] (setting [8]), 90.3%. Moreover, the differential viability (reversal) in experiment [4] (H69AR cells + 2 uM doxorubicin) is 2.52% (inactive). Further, the inhibition in experiment [5] is -1.1% (inactive); in experiment [6], 2.36% (inactive).

As a reminder, the viability is a read-out of living cells in per cent, often relative to untreated cells. For orientation: inhibition means the relative decrease from the control value, in per cent.
